Assay results as given in ChEMBL document CHEMBL2062487, “Design, synthesis and evaluation of clinafloxacin triazole hybrids as a new type of antibacterial and antifungal agents” (2012).
In brackets after ≈: the same amount, converted by molar mass.

Experiments:
[1] = test system: Candida albicans; assay: Antifungal activity against Candida albicans ATCC 76615 by two fold broth dilution method; format: functional
Method in brief: (§1)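 MIC was determined by twofold broth dilution in microplates, following NCCLS recommendations. Clinafloxacin, chloramphenicol and fluconazole served as positive controls. Values are given in μg/mL.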

[2] = test system: Micrococcus luteus; assay: Antibacterial activity against Micrococcus luteus ATCC 4698 by two fold broth dilution method; format: functional; settings: NCTC 2665; method in brief: as §1
[3] = test system: Staphylococcus aureus; assay: Antibacterial activity against methicillin-resistant Staphylococcus aureus N 315 by two fold broth dilution method; format: functional; settings: N315
Method in brief: (§2)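 Twofold broth dilution in 96-well microtest plates following NCCLS guidance. Endpoint is the MIC (µg/mL), the lowest concentration that inhibits growth. Clinafloxacin, chloramphenicol and fluconazole served as positive controls.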

[4] = test system: Shigella dysenteriae; assay: Antibacterial activity against Shigella dysenteriae by two fold broth dilution method; format: functional; method in brief: as §2
[5] = test system: Candida; assay: Antifungal activity against Candida mycoderma by two fold broth dilution method; format: functional; method in brief: as §1
[6] = test system: Escherichia coli; assay: Antibacterial activity against Escherichia coli JM109 by two fold broth dilution method; format: functional; method in brief: as §1
[7] = test system: Pseudomonas aeruginosa; assay: Antibacterial activity against Pseudomonas aeruginosa by two fold broth dilution method; format: functional; method in brief: as §1
[8] = Antibacterial activity against Bacillus proteus by two fold broth dilution method; format: functional; method in brief: as §1
[9] = test system: Bacillus subtilis; assay: Antibacterial activity against Bacillus subtilis ATCC 6633 by two fold broth dilution method; format: functional; method in brief: as §1
[10] = test system: Staphylococcus aureus; assay: Antibacterial activity against Staphylococcus aureus ATCC […] by two fold broth dilution method; format: functional; method in brief: as §1
[11] = test system: Micrococcus luteus; assay: Ratio of chloramphenicol MIC to compound MIC for Micrococcus luteus ATCC 4698; format: functional, NCTC 2665
[12] = test system: Bacillus; assay: Ratio of clinafloxacin MIC to compound MIC for Bacillus proteus; format: functional

SMILES	MIC [1] [µg/mL]	MIC [2] [µg/mL]	MIC [3] [µg/mL]	MIC [4] [µg/mL]	MIC [5] [µg/mL]	MIC [6] [µg/mL]	MIC [7] [µg/mL]	MIC [8] [µg/mL]	MIC [9] [µg/mL]	MIC [10] [µg/mL]	Ratio [11]	Ratio [12]
Cc1ccc(C(=O)Cn2cncn2)cc1	> 512	> 512	> 512	> 512	> 512	32 (≈ 159 µM)	32 (≈ 159 µM)	> 512	256 (≈ 1270 µM)	> 512	–	–
O=C(Cn1cncn1)c1ccc(Cl)cc1	512 (≈ 2310 µM)	> 512	512 (≈ 2310 µM)	512 (≈ 2310 µM)	> 512	> 512	512 (≈ 2310 µM)	512 (≈ 2310 µM)	> 512	512 (≈ 2310 µM)	–	–
O=C(Cn1cncn1)c1ccc(F)cc1	> 512	> 512	> 512	> 512	> 512	> 512	512 (≈ 2500 µM)	> 512	> 512	> 512	–	–
O=C(Cn1cncn1)c1ccc(Cl)c(Cl)c1	> 512	512 (≈ 2000 µM)	> 512	512 (≈ 2000 µM)	512 (≈ 2000 µM)	32 (≈ 125 µM)	128 (≈ 500 µM)	256 (≈ 1000 µM)	512 (≈ 2000 µM)	256 (≈ 1000 µM)	–	–
O=C(Cn1cncn1)c1ccc(F)c(F)c1	> 512	512 (≈ 2290 µM)	> 512	512 (≈ 2290 µM)	512 (≈ 2290 µM)	64 (≈ 287 µM)	256 (≈ 1150 µM)	> 512	512 (≈ 2290 µM)	> 512	–	–
O=C(Cn1cncn1)c1ccc(Cl)cc1Cl	512 (≈ 2000 µM)	> 512	> 512	512 (≈ 2000 µM)	> 512	128 (≈ 500 µM)	256 (≈ 1000 µM)	512 (≈ 2000 µM)	512 (≈ 2000 µM)	> 512	–	–
O=C(Cn1cncn1)c1ccc(F)cc1F	512 (≈ 2290 µM)	512 (≈ 2290 µM)	> 512	512 (≈ 2290 µM)	> 512	32 (≈ 143 µM)	256 (≈ 1150 µM)	512 (≈ 2290 µM)	512 (≈ 2290 µM)	512 (≈ 2290 µM)	–	–
Fc1ccc(C2(Cn3cncn3)CO2)c(F)c1 (racemic)	64 (≈ 270 µM)	32 (≈ 135 µM)	128 (≈ 540 µM)	32 (≈ 135 µM)	8 (≈ 33.7 µM)	32 (≈ 135 µM)	16 (≈ 67.5 µM)	32 (≈ 135 µM)	16 (≈ 67.5 µM)	256 (≈ 1080 µM)	–	–
Cc1ccc(C2(Cn3cncn3)CO2)cc1 (racemic)	256 (≈ 1190 µM)	1 (≈ 4.65 µM)	512 (≈ 2380 µM)	256 (≈ 1190 µM)	1 (≈ 4.65 µM)	256 (≈ 1190 µM)	256 (≈ 1190 µM)	256 (≈ 1190 µM)	8 (≈ 37.2 µM)	256 (≈ 1190 µM)	8	–
Clc1ccc(C2(Cn3cncn3)CO2)cc1 (racemic)	32 (≈ 136 µM)	32 (≈ 136 µM)	256 (≈ 1090 µM)	32 (≈ 136 µM)	32 (≈ 136 µM)	32 (≈ 136 µM)	32 (≈ 136 µM)	16 (≈ 67.9 µM)	16 (≈ 67.9 µM)	64 (≈ 272 µM)	–	–
Fc1ccc(C2(Cn3cncn3)CO2)cc1 (racemic)	64 (≈ 292 µM)	8 (≈ 36.5 µM)	128 (≈ 584 µM)	64 (≈ 292 µM)	8 (≈ 36.5 µM)	128 (≈ 584 µM)	128 (≈ 584 µM)	128 (≈ 584 µM)	8 (≈ 36.5 µM)	256 (≈ 1170 µM)	–	–
Clc1ccc(C2(Cn3cncn3)CO2)cc1Cl (racemic)	64 (≈ 237 µM)	16 (≈ 59.2 µM)	256 (≈ 948 µM)	64 (≈ 237 µM)	16 (≈ 59.2 µM)	128 (≈ 474 µM)	128 (≈ 474 µM)	32 (≈ 118 µM)	16 (≈ 59.2 µM)	128 (≈ 474 µM)	–	–
Fc1ccc(C2(Cn3cncn3)CO2)cc1F (racemic)	128 (≈ 540 µM)	8 (≈ 33.7 µM)	256 (≈ 1080 µM)	64 (≈ 270 µM)	8 (≈ 33.7 µM)	128 (≈ 540 µM)	64 (≈ 270 µM)	64 (≈ 270 µM)	32 (≈ 135 µM)	256 (≈ 1080 µM)	–	–
Clc1ccc(C2(Cn3cncn3)CO2)c(Cl)c1 (racemic)	32 (≈ 118 µM)	32 (≈ 118 µM)	256 (≈ 948 µM)	64 (≈ 237 µM)	16 (≈ 59.2 µM)	256 (≈ 948 µM)	128 (≈ 474 µM)	64 (≈ 237 µM)	32 (≈ 118 µM)	256 (≈ 948 µM)	–	–
Cc1ccc(C(O)(CNC2CCN(c3c(F)cc4c(=O)c(C(=O)O)cn(C5CC5)c4c3Cl)C2)Cn2cncn2)cc1 (racemic)	0.5 (≈ 0.861 µM)	2 (≈ 3.44 µM)	0.25 (≈ 0.43 µM)	0.5 (≈ 0.861 µM)	0.5 (≈ 0.861 µM)	1 (≈ 1.72 µM)	0.5 (≈ 0.861 µM)	0.5 (≈ 0.861 µM)	0.5 (≈ 0.861 µM)	2 (≈ 3.44 µM)	–	–
O=C(O)c1cn(C2CC2)c2c(Cl)c(N3CCC(NCC(O)(Cn4cncn4)c4ccc(Cl)cc4)C3)c(F)cc2c1=O (racemic)	> 512	> 512	> 512	> 512	> 512	32 (≈ 53.2 µM)	> 512	512 (≈ 851 µM)	> 512	> 512	–	–
O=C(O)c1cn(C2CC2)c2c(Cl)c(N3CCC(NCC(O)(Cn4cncn4)c4ccc(F)cc4)C3)c(F)cc2c1=O (racemic)	1 (≈ 1.71 µM)	0.5 (≈ 0.855 µM)	2 (≈ 3.42 µM)	0.5 (≈ 0.855 µM)	0.5 (≈ 0.855 µM)	1 (≈ 1.71 µM)	0.5 (≈ 0.855 µM)	0.5 (≈ 0.855 µM)	1 (≈ 1.71 µM)	2 (≈ 3.42 µM)	–	–
O=C(O)c1cn(C2CC2)c2c(Cl)c(N3CCC(NCC(O)(Cn4cncn4)c4ccc(Cl)c(Cl)c4)C3)c(F)cc2c1=O (racemic)	2 (≈ 3.15 µM)	0.5 (≈ 0.786 µM)	0.25 (≈ 0.393 µM)	0.5 (≈ 0.786 µM)	0.5 (≈ 0.786 µM)	4 (≈ 6.29 µM)	0.5 (≈ 0.786 µM)	0.25 (≈ 0.393 µM)	32 (≈ 50.3 µM)	8 (≈ 12.6 µM)	–	–
O=C(O)c1cn(C2CC2)c2c(Cl)c(N3CCC(NCC(O)(Cn4cncn4)c4ccc(F)c(F)c4)C3)c(F)cc2c1=O (racemic)	0.5 (≈ 0.829 µM)	0.5 (≈ 0.829 µM)	0.5 (≈ 0.829 µM)	0.5 (≈ 0.829 µM)	0.5 (≈ 0.829 µM)	1 (≈ 1.66 µM)	0.5 (≈ 0.829 µM)	0.5 (≈ 0.829 µM)	0.5 (≈ 0.829 µM)	0.5 (≈ 0.829 µM)	–	–
O=C(O)c1cn(C2CC2)c2c(Cl)c(N3CCC(NCC(O)(Cn4cncn4)c4ccc(Cl)cc4Cl)C3)c(F)cc2c1=O (racemic)	4 (≈ 6.29 µM)	0.5 (≈ 0.786 µM)	4 (≈ 6.29 µM)	0.5 (≈ 0.786 µM)	0.5 (≈ 0.786 µM)	4 (≈ 6.29 µM)	2 (≈ 3.15 µM)	1 (≈ 1.57 µM)	32 (≈ 50.3 µM)	4 (≈ 6.29 µM)	–	–
O=C(O)c1cn(C2CC2)c2c(Cl)c(N3CCC(NCC(O)(Cn4cncn4)c4ccc(F)cc4F)C3)c(F)cc2c1=O (racemic)	0.5 (≈ 0.829 µM)	0.5 (≈ 0.829 µM)	0.25 (≈ 0.415 µM)	0.5 (≈ 0.829 µM)	0.5 (≈ 0.829 µM)	1 (≈ 1.66 µM)	0.5 (≈ 0.829 µM)	0.25 (≈ 0.415 µM)	0.5 (≈ 0.829 µM)	0.5 (≈ 0.829 µM)	–	2
O=C(N[C@H](CO)[C@H](O)c1ccc([N+](=O)[O-])cc1)C(Cl)Cl [CHLORAMPHENICOL]	> 512	8 (≈ 24.8 µM)	16 (≈ 49.5 µM)	32 (≈ 99 µM)	> 512	32 (≈ 99 µM)	32 (≈ 99 µM)	32 (≈ 99 µM)	32 (≈ 99 µM)	16 (≈ 49.5 µM)	–	–
NC1CCN(c2c(F)cc3c(=O)c(C(=O)O)cn(C4CC4)c3c2Cl)C1 (configuration not stated) [CLINAFLOXACIN]	> 512	0.5 (≈ 1.37 µM)	1 (≈ 2.73 µM)	1 (≈ 2.73 µM)	> 512	0.5 (≈ 1.37 µM)	0.5 (≈ 1.37 µM)	0.5 (≈ 1.37 µM)	0.5 (≈ 1.37 µM)	0.5 (≈ 1.37 µM)	–	–
OC(Cn1cncn1)(Cn1cncn1)c1ccc(F)cc1F [FLUCONAZOLE]	0.5 (≈ 1.63 µM)	> 512	> 512	> 512	0.5 (≈ 1.63 µM)	> 512	> 512	> 512	> 512	> 512	–	–
